In ChEMBL document CHEMBL1123623, “Synthesis of some [N-(2-haloalkyl)amino]tetralin derivatives as potential irreversible labels for bovine anterior pituitary D2 dopamine receptors” (J Med Chem, 1987):

How the values were obtained:
[1] = target: T1, D(2) dopamine receptor (Bos taurus, UniProt P20288); test: Ability to displace [3H]spiperone binding from anterior pituitary Dopamine receptor D2 in the absence of GTP; NA means inactive
Summary of the method: (§1)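 Bovine anterior pituitary membranes; displacement of [3H]spiperone (ca. 500 pM) with no GTP added. Specific binding defined with 3.3 μM (+)-butaclamol; buffer with 0.1% ascorbic acid in place of dithiothreitol. Triplicate points; IC50 corrected for [3H]spiperone concentration, plus pseudo Hill coefficient. Mean ± SEM (n ≥ 3) or mean ± range (n = 2).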

[2] = target: T1, D(2) dopamine receptor; test: Ability to displace [3H]spiperone binding from anterior pituitary Dopamine receptor D2 in the presence of 100 uM GTP
Summary of the method: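 [3H]spiperone (ca. 500 pM) displacement in bovine anterior pituitary membranes in the presence of 100 μM GTP. Nonspecific binding set with 3.3 μM (+)-butaclamol; 0.1% ascorbic acid replaced dithiothreitol. Points in triplicate; IC50 corrected for radioligand concentration, with pseudo Hill coefficient. Mean ± SEM (n ≥ 3) or mean ± range (n = 2).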

[3] = target: T1, D(2) dopamine receptor; test: Ability to displace [3H]spiperone binding from anterior pituitary Dopamine receptor D2 in the absence of GTP; summary of the method: as §1

T1 sequence (P20288 whole entry): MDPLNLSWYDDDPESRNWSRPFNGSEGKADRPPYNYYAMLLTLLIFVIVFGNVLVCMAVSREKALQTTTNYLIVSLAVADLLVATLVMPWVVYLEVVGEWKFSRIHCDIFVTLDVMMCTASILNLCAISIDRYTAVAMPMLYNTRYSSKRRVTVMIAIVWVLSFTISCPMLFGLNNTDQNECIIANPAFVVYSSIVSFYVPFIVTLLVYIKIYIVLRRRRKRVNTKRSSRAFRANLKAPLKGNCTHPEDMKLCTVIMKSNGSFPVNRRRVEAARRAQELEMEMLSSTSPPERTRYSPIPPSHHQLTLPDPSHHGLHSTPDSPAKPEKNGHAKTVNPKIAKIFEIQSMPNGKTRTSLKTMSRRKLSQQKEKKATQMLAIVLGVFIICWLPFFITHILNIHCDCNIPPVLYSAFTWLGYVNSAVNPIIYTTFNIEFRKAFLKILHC

SMILES	IC50 [1]	IC50 [2]	IC50 [3]
O=C(CCl)NC1CCc2cc(O)c(O)cc2C1 (stereo not given)	Not Active	–	–
CCCN(CCCl)C1CCc2cc(O)c(O)cc2C1 (stereo not given)	–	0.26 µM	0.076 µM
CN(CCCl)C1CCc2cc(O)ccc2C1 (stereo not given)	–	–	2.97 µM
COc1cc2c(cc1OC)CC(NCCCl)CC2.Cl (stereo not given)	Not Active	–	–
CCCN(CCBr)C1CCc2cc(O)c(O)cc2C1 (stereo not given)	–	> 100 µM	1.97 µM
CCCN(CCCl)C1CCc2cc(OC)c(OC)cc2C1.Cl (stereo not given)	Not Active	–	–
Oc1cc2c(cc1O)CC(NCCBr)CC2 (stereo not given)	–	0.42 µM	0.17 µM
COc1cc2c(cc1OC)CC(NCCO)CC2.Cl (stereo not given)	Not Active	–	–
CN(CCCl)C1CCc2c(ccc(O)c2O)C1 (stereo not given)	–	> 100 µM	32.2 µM
Oc1cc2c(cc1O)CC(NCCCl)CC2 (stereo not given)	–	> 100 µM	0.3 µM
CN(CCCl)C1CCc2cc(O)c(O)cc2C1 (stereo not given)	–	3.72 µM	1.82 µM
Br.CCCN(CC(C)Br)C1CCc2cc(O)c(O)cc2C1 (stereo not given)	Not Active	–	–
CCCN(CCO)C1CCc2cc(O)c(O)cc2C1 (stereo not given)	–	2.42 µM	0.42 µM
CC(Br)CNC1CCc2cc(O)c(O)cc2C1 (stereo not given)	–	1.01 µM	0.3 µM
CCCN(CCO)C1CCc2cc(OC)c(OC)cc2C1 (stereo not given)	Not Active	–	–
COc1cc2c(cc1OC)CC(NC(=O)CCl)CC2 (stereo not given)	Not Active	–	–
CCCN(C(=O)CCl)C1CCc2cc(OC)c(OC)cc2C1 (stereo not given)	Not Active	–	–
